Results taken from ChEMBL document CHEMBL5252669, “Semisynthetic blasticidin S ester derivatives show enhanced antibiotic activity” (RSC Med Chem, 2023).
Converted amounts (≈) assume the structure as drawn. The source made the active and inactive calls. The rule behind the calls is not given here.

What was measured:
[1] = Selectivity index, ratio of CC50 for human MRC5 cells to IC50 for Klebsiella pneumoniae ATCC 29665; format: toxicity; settings: read-out: Ratio CC50/IC50
[2] = system: Staphylococcus aureus; assay: Antibacterial activity against NorA deleted Staphylococcus aureus assessed as zone of inhibition incubated for 18 hrs by spot on lawn assay; format: functional, organism-based
Outline: (§1)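 Overnight LB cultures diluted to OD600 0.01 in 0.7% LB top agar, overlaid on 1.5% LB agar; 5 mg mL−1 aqueous compound spotted at 35, 25, 10 and 5 μg with 1:1 water/methanol vehicle spot; 37 °C, 18 h; inhibition zone diameter measured by ruler.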

[3] = system: Enterococcus; assay: Antibacterial activity against vancomycin-resistant Enterococcus incubated for 20 hrs by broth microdilution method
[4] = system: Saccharomyces cerevisiae; assay: Antifungal activity against Saccharomyces cerevisiae incubated for 16 hrs by broth microdilution method; format: functional
[5] = system: Acinetobacter baumannii; assay: Antibacterial activity against Acinetobacter baumannii ATCC 17978 incubated for 16 hrs by broth microdilution method; format: functional, organism-based; settings: for IC50: ATCC 17978, 16 h; for MIC: ATCC 17978, time 16 hrs
[6] = Selectivity index, ratio of CC50 for human MRC5 cells to IC50 for vancomycin-resistant Enterococcus; format: toxicity; settings: read-out: Ratio CC50/IC50
[7] = system: Klebsiella pneumoniae; assay: Antibacterial activity against Klebsiella pneumoniae ATCC 29665 incubated for 16 hrs by broth microdilution method; format: functional, organism-based; settings: for IC50: ATCC 29665, 16 h; for MIC: ATCC 29665, time 16 hrs
[8] = Selectivity index, ratio of CC50 for human MRC5 cells to IC50 for Acinetobacter baumannii ATCC 17978; format: toxicity; settings: read-out: Ratio CC50/IC50
[9] = system: Enterococcus; assay: Antibacterial activity against vancomycin-resistant Enterococcus assessed as zone of inhibition incubated for 18 hrs by spot on lawn assay; format: functional, organism-based
Outline: (§2)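 Spot-on-lawn assay. Plates of 1.5% agar in LB were overlaid with 0.7% LB agar seeded with overnight culture at 0.01 OD600. Aqueous 5 mg mL−1 solutions were spotted at 35, 25, 10 and 5 μg, with a 1:1 water/methanol vehicle spot. After 18 h at 37 °C, inhibition zone diameters were measured with a ruler.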

[10] = system: Enterococcus faecalis; assay: Antibacterial activity against Enterococcus faecalis ATCC 29212 incubated for 20 hrs by broth microdilution method; settings: ATCC 29212, 20 h
[11] = Selectivity index, ratio of CC50 for human MRC5 cells to IC50 for NorA deleted Staphylococcus aureus; format: toxicity; settings: read-out: Ratio CC50/IC50
[12] = system: Candida albicans; assay: Antifungal activity against Candida albicans incubated for 16 hrs by broth microdilution method; format: functional
[13] = Cytotoxicity against human MRC5 cells incubated for 24 hrs by MTS assay; format: toxicity, cell-based
Outline: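 MRC-5 lung fibroblasts seeded 5000 per well; medium replaced with compound 16–192 μg mL−1 or matching 1:1 methanol:water vehicle; 24 h, then MTS 3–4 h; absorbance 490 nm; viability relative to untreated cells, normalized to vehicle; CC50 from two independent assays in duplicate, mean ± SD.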

[14] = Selectivity index, ratio of CC50 for human MRC5 cells to IC50 for Enterococcus faecalis ATCC 29212; format: toxicity; settings: read-out: Ratio CC50/IC50
[15] = system: Staphylococcus aureus; assay: Antibacterial activity against methicillin resistant Staphylococcus aureus assessed as zone of inhibition incubated for 18 hrs by spot on lawn assay; format: functional, organism-based; outline: as §2
[16] = Selectivity index, ratio of CC50 for human MRC5 cells to IC50 for methicillin resistant Staphylococcus aureus; format: toxicity; settings: read-out: Ratio CC50/IC50
[17] = system: Pseudomonas aeruginosa; assay: Antibacterial activity against MexAB-OprM deleted Pseudomonas aeruginosa incubated for 16 hrs by broth microdilution method; format: functional, organism-based; settings: for IC50: 16 h; for MIC: time 16 hrs
[18] = Selectivity index, ratio of CC50 for human MRC5 cells to IC50 for Staphylococcus aureus; format: toxicity; settings: read-out: Ratio CC50/IC50
[19] = system: Staphylococcus aureus; assay: Antibacterial activity against wild type Staphylococcus aureus 8810 incubated for 16 hrs by broth microdilution method; format: functional, organism-based; settings: for IC50: Staphylococcus aureus, 8810, 16 h; for MIC: Staphylococcus aureus, 8810, time 16 hrs
Outline: (§3)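 Cation-adjusted Mueller-Hinton broth microdilution. Overnight cultures from single colonies were diluted to OD600 0.004. Final compound range was 256–2 μg mL−1 in 1:1 methanol/water vehicle, with doxycycline and vehicle controls. Plates were incubated 16 h at 37 °C. OD600 was normalized to controls, and MIC was the lowest concentration inhibiting >90% growth. Two biological replicates in duplicate; reported as a range.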

[20] = system: Candida albicans; assay: Antifungal activity against Candida albicans assessed as zone of inhibition incubated for 18 hrs by spot on lawn assay; format: functional, organism-based; outline: as §1
[21] = Selectivity index, ratio of CC50 for human MRC5 cells to IC50 for MexAB-OprM deleted Pseudomonas aeruginosa; format: toxicity; settings: read-out: Ratio CC50/IC50
[22] = system: Staphylococcus aureus; assay: Antibacterial activity against methicillin resistant Staphylococcus aureus ATCC 43300 incubated for 16 hrs by broth microdilution method; format: functional, organism-based; settings: for IC50: ATCC 43300, 16 h; for MIC: ATCC 43300, time 16 hrs; outline: as §3
[23] = system: Staphylococcus aureus; assay: Antibacterial activity against Staphylococcus aureus assessed as zone of inhibition incubated for 18 hrs by spot on lawn assay; format: functional, organism-based; outline: as §1
[24] = system: Enterococcus faecalis; assay: Antibacterial activity against Enterococcus faecalis ATCC 29212 assessed as zone of inhibition incubated for 18 hrs by spot on lawn assay; format: functional, organism-based; outline: as §1
[25] = system: Staphylococcus aureus; assay: Antibacterial activity against NorA deleted Staphylococcus aureus incubated for 16 hrs by broth microdilution method; format: functional, organism-based; settings: for IC50: 16 h; for MIC: time 16 hrs; outline: as §3

| Structure (SMILES) | selectivity ratio [1] | IC50 [3] | MIC [3] | MIC [4] | IC50 [5] | MIC [5] | selectivity ratio [6] | IC50 [7] | MIC [7] | selectivity ratio [8] | IC50 [10] | MIC [10] | selectivity ratio [11] | MIC [12] | CC50 at 24 h [13] | selectivity ratio [14] | selectivity ratio [16] | IC50 [17] | MIC [17] | selectivity ratio [18] | further results |
| --- | --- | --- | --- | --- | --- | --- | --- | --- | --- | --- | --- | --- | --- | --- | --- | --- | --- | --- | --- | --- | --- |
| C#CCCCOC(=O)[C@H]1O[C@@H](n2ccc(N)nc2=O)C=C[C@@H]1NC(=O)C[C@@H](N)CCN(C)C(=N)N | 0.5 | 72.1 µg/mL (≈ 148 µM) | 128 µg/mL (≈ 262 µM) | 64 µg/mL (≈ 131 µM) | 61.5 µg/mL (≈ 126 µM) | > 128 µg/mL | 0.7 | 92.3 µg/mL (≈ 189 µM) | > 128 µg/mL | 0.8 | 12.2 µg/mL (≈ 25 µM) | 32 µg/mL (≈ 65.5 µM) | 1.4 | > 128 µg/mL | 50.4 µg/mL (≈ 103 µM) | 4.1 | 1.7 | 74.3 µg/mL (≈ 152 µM) | > 128 µg/mL | 2.6 | Activity [2]: Active; Activity [9]: Active; Activity [15]: Active; IC50 [19]: 19.3 µg/mL (≈ 39.5 µM); MIC [19]: 64 µg/mL (≈ 131 µM); Activity [20]: inactive; selectivity ratio [21]: 0.7; IC50 [22]: 29.2 µg/mL (≈ 59.8 µM); MIC [22]: 64 µg/mL (≈ 131 µM); Activity [23]: Active; Activity [24]: Active; IC50 [25]: 36 µg/mL (≈ 73.7 µM); MIC [25]: 64 µg/mL (≈ 131 µM) |
| CCCCCCOC(=O)[C@H]1O[C@@H](n2ccc(N)nc2=O)C=C[C@@H]1NC(=O)C[C@@H](N)CCN(C)C(=N)N | 0.3 | 140 µg/mL (≈ 276 µM) | 256 µg/mL (≈ 505 µM) | 16 µg/mL (≈ 31.6 µM) | 52.4 µg/mL (≈ 103 µM) | 128 µg/mL (≈ 253 µM) | 0.1 | 67.1 µg/mL (≈ 132 µM) | 128 µg/mL (≈ 253 µM) | 0.3 | 11.4 µg/mL (≈ 22.5 µM) | 16 µg/mL (≈ 31.6 µM) | 1 | > 32 µg/mL | 18.4 µg/mL (≈ 36.3 µM) | 1.6 | 0.4 | 77.2 µg/mL (≈ 152 µM) | > 128 µg/mL | 0.7 | IC50 [19]: 27.1 µg/mL (≈ 53.5 µM); MIC [19]: 64 µg/mL (≈ 126 µM); selectivity ratio [21]: 0.2; IC50 [22]: 43.2 µg/mL (≈ 85.3 µM); MIC [22]: 128 µg/mL (≈ 253 µM); IC50 [25]: 18 µg/mL (≈ 35.5 µM); MIC [25]: 32 µg/mL (≈ 63.2 µM) |
| CCOC(=O)[C@H]1O[C@@H](n2ccc(N)nc2=O)C=C[C@@H]1NC(=O)C[C@@H](N)CCN(C)C(=N)N.Cl.Cl.Cl | 0.1 | 34.4 µg/mL | 64 µg/mL | 32 µg/mL | 30.4 µg/mL | 64 µg/mL | 0.3 | 73.9 µg/mL | > 128 µg/mL | 0.3 | 9.9 µg/mL | 16 µg/mL | 0.4 | > 256 µg/mL | 8.9 µg/mL | 0.9 | 0.5 | 67 µg/mL | > 128 µg/mL | 0.8 | Activity [2]: Active; Activity [9]: Active; Activity [15]: Active; IC50 [19]: 11.6 µg/mL; MIC [19]: 32 µg/mL; Activity [20]: inactive; selectivity ratio [21]: 0.1; IC50 [22]: 17 µg/mL; MIC [22]: 32 µg/mL; Activity [23]: Active; Activity [24]: Active; IC50 [25]: 20 µg/mL; MIC [25]: 32 µg/mL |
